Results reported in ChEMBL document CHEMBL5390282, “Discovery of tert-Butyl Ester Based 6-Diazo-5-oxo-l-norleucine Prodrugs for Enhanced Metabolic Stability and Tumor Delivery” (J Med Chem, 2023).
Blank lines part the entries; values can stand above or below the compound they belong to.

Experiments:
[1] = Prodrug conversion in C57BL/6 mouse model with CES-/- bearing mouse EL4 cells assessed as concentration of DON release in tumor administered subcutaneously at 1 mg/kg DON equivalent measured after 30 mins; type: ADME, organism-based; conditions: in vivo, sc, 0.5 h, read-out: Drug metabolism
In short: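 Male and female CES1–/– C57BL/6 mice, 6–8 weeks old, each carrying a flank EL4 tumour (1 × 10^6 cells SC in PBS, grown to about 400 mm3). Prodrug dissolved just before use in ethanol:Tween 80:saline (5:10:85) and given once SC at 1 mg/kg DON equivalent, n = 3. At 30 min, plasma and tumour collected. DON measured by LC-MS/MS after dabsyl chloride derivatization, glutamate-d5 internal standard, calibration 0.03–100 nmol/mL.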

[2] = Prodrug conversion in jejunum of C57BL/6 mouse model with CES-/- bearing mouse EL4 cells assessed as Tmax of DON metabolite at 2.9 mg/kg, sc measured upto 6 hrs by LC-MS analysis; type: ADME, organism-based; conditions: in vivo
In short: (§1)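 CES1–/– C57BL/6 mice with flank EL4 tumours (about 400 mm3) dosed SC at 2.9 mg/kg (1 mg/kg DON equivalent) in ethanol:Tween 80:saline (5:10:85). Plasma, tumour and jejunum sampled 0–6 h after dosing. DON quantified by LC-MS/MS after dabsyl chloride derivatization, glutamate-d5 internal standard. Cmax, Tmax and AUC derived by noncompartmental analysis.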

P493B = assay: Antiproliferative activity against human P493B cells assessed as reduction in cell viability incubated for 72 hrs by Cell Titer 96 Aqueous assay; type: functional, cell-based
In short: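 P493B lymphoma cells seeded at 20 000 cells/well. Test agent added as half-log serial dilutions in 0.2% DMSO final, then 72 h growth. CellTiter 96 AQueous reagent added for 2 h and absorbance read at 490 nm. Viability scaled between untreated cells (100%) and cell-free medium (0%). EC50 obtained by nonlinear regression of log-transformed data.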

[3] = Prodrug conversion in plasma of C57BL/6 mouse model with CES-/- bearing mouse EL4 cells assessed as AUC (0 to t) of DON metabolite at 2.9 mg/kg, sc measured upto 6 hrs by LC-MS analysis; type: ADME, organism-based; conditions: in vivo; in short: as §1
[4] = Prodrug conversion in tumor of C57BL/6 mouse model with CES-/- bearing mouse EL4 cells assessed as AUC of DON metabolite at 2.9 mg/kg, sc measured upto 6 hrs by LC-MS analysis; type: ADME, organism-based, Neoplasm; design: time < 6 hrs, dose 2.9 mg/kg, route sc; conditions: in vivo; in short: as §1
[5] = Prodrug conversion in tumor of C57BL/6 mouse model with CES-/- bearing mouse EL4 cells assessed as half life of DON metabolite at 2.9 mg/kg, sc measured upto 6 hrs by LC-MS analysis; type: ADME, organism-based, Neoplasm; conditions: in vivo; in short: as §1
[6] = Prodrug conversion in C57BL/6 mouse model with CES-/- bearing mouse EL4 cells assessed as ratio of DON metabolite AUC in tumor to jejunum at 2.9 mg/kg, sc measured upto 6 hrs by LC-MS analysis; type: ADME, organism-based; conditions: in vivo; in short: as §1
[7] = Prodrug conversion in jejunum of C57BL/6 mouse model with CES-/- bearing mouse EL4 cells assessed as AUC of DON metabolite at 2.9 mg/kg, sc measured upto 6 hrs by LC-MS analysis; type: ADME, organism-based; design: dose 2.9 mg/kg, time < 6 hrs, route sc; conditions: in vivo; in short: as §1
[8] = Prodrug conversion in jejunum of C57BL/6 mouse model with CES-/- bearing mouse EL4 cells assessed as AUC (0 to t) of DON metabolite at 2.9 mg/kg, sc measured upto 6 hrs by LC-MS analysis; type: ADME, organism-based; conditions: in vivo; in short: as §1
[9] = Prodrug conversion in human P493B cells suspended in human plasma assessed as DON metabolite concentration at 20 uM incubated for 1 hr; type: ADME, cell-based
In short: (§2)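 P493B cells resuspended in human plasma at 10 million cells/mL and preincubated 5 min at 37 °C. Prodrug spiked at 20 μM final and incubated 1 h at 37 °C, in triplicate. Cells pelleted at 1000g. Plasma and pellet each analysed by LC-MS for intact prodrug and DON, with calibration made in each matrix. Partitioning expressed as cell/plasma ratio.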

[10] = Prodrug conversion in C57BL/6 mouse model with CES-/- bearing mouse EL4 cells assessed as ratio of DON metabolite AUC in tumor to plasma at 2.9 mg/kg, sc measured upto 6 hrs by LC-MS analysis; type: ADME, organism-based; conditions: tumour; in short: as §1
[11] = Prodrug conversion in tumor of C57BL/6 mouse model with CES-/- bearing mouse EL4 cells assessed as Tmax of DON metabolite at 2.9 mg/kg, sc measured upto 6 hrs by LC-MS analysis; type: ADME, organism-based, Neoplasm; conditions: in vivo; in short: as §1
[12] = Prodrug conversion in plasma of C57BL/6 mouse model with CES-/- bearing mouse EL4 cells assessed as Cmax of DON metabolite at 2.9 mg/kg, sc measured upto 6 hrs by LC-MS analysis; type: ADME, organism-based; design: time < 6 hrs, dose 2.9 mg/kg, route sc; conditions: in vivo; in short: as §1
[13] = Prodrug conversion in jejunum of C57BL/6 mouse model with CES-/- bearing mouse EL4 cells assessed as Cmax of DON metabolite at 2.9 mg/kg, sc measured upto 6 hrs by LC-MS analysis; type: ADME, organism-based; design: dose 2.9 mg/kg, time < 6 hrs, route sc; conditions: in vivo; in short: as §1
[14] = Stability in human P493B cells suspended in human plasma assessed as DON metabolite release at 20 uM incubated for 1 hr; type: ADME, cell-based; in short: as §2
[15] = Chemical stability of compound at pH 7.4 at 10 uM incubated for 24 hrs by HRMS analysis; type: physicochemical; conditions: buffer, pH 7.4, 24 h
In short: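 Prodrug spiked at 10 μM into pH 7.4 buffer and held at 37 °C for 24 h. Loss of prodrug followed by HRMS.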

[16] = Prodrug conversion in plasma of C57BL/6 mouse model with CES-/- bearing mouse EL4 cells assessed as Tmax of DON metabolite at 2.9 mg/kg, sc measured upto 6 hrs by LC-MS analysis; type: ADME, organism-based; conditions: in vivo; in short: as §1
[17] = Prodrug conversion of C57BL/6 mouse model with CES-/- bearing mouse EL4 cells assessed as ratio of DON metabolite AUC (0 to t) in tumor to plasma at 2.9 mg/kg, sc measured upto 6 hrs by LC-MS analysis; type: ADME, organism-based; conditions: tumour; in short: as §1
[18] = Prodrug conversion in tumor of C57BL/6 mouse model with CES-/- bearing mouse EL4 cells assessed as Cmax of DON metabolite at 2.9 mg/kg, sc measured upto 6 hrs by LC-MS analysis; type: ADME, organism-based, Neoplasm; design: dose 2.9 mg/kg, time < 6 hrs, route sc; conditions: in vivo; in short: as §1
[19] = Prodrug conversion in jejunum of C57BL/6 mouse model with CES-/- bearing mouse EL4 cells assessed as half life of DON metabolite at 2.9 mg/kg, sc measured upto 6 hrs by LC-MS analysis; type: ADME, organism-based; conditions: in vivo; in short: as §1
[20] = Drug concentration in jejunum of C57BL/6 mouse model with CES-/- bearing mouse EL4 cells at 2.9 mg/kg, sc measured upto 6 hrs by LC-MS analysis; type: ADME, organism-based; in short: as §1
[21] = Stability in human plasma suspended with human P493B cells assessed as tumor cell to plasma partitioning at 20 uM incubated for 1 hr; type: ADME; in short: as §2
[22] = Prodrug conversion in plasma of C57BL/6 mouse model with CES-/- bearing mouse EL4 cells assessed as AUC of DON metabolite at 2.9 mg/kg, sc measured upto 6 hrs by LC-MS analysis; type: ADME, organism-based; design: time < 6 hrs, dose 2.9 mg/kg, route sc; conditions: in vivo; in short: as §1
[23] = Prodrug conversion in plasma of C57BL/6 mouse model with CES-/- bearing mouse EL4 cells assessed as half life of DON metabolite at 2.9 mg/kg, sc measured upto 6 hrs by LC-MS analysis; type: ADME, organism-based; conditions: in vivo; in short: as §1
[24] = Stability in human P493B cells suspended in human plasma assessed as tumor cell to plasma partitioning ratio at 20 uM incubated for 1 hr; type: ADME, cell-based; in short: as §2
[25] = Prodrug conversion of C57BL/6 mouse model with CES-/- bearing mouse EL4 cells assessed as ratio of DON metabolite AUC (0 to t) in tumor to jejunum at 2.9 mg/kg, sc measured upto 6 hrs by LC-MS analysis; type: ADME, organism-based; conditions: in vivo; in short: as §1
[26] = Prodrug conversion in tumor of C57BL/6 mouse model with CES-/- bearing mouse EL4 cells assessed as AUC (0 to t) of DON metabolite at 2.9 mg/kg, sc measured upto 6 hrs by LC-MS analysis; type: ADME, organism-based, Neoplasm; conditions: in vivo; in short: as §1

SMILES: CN(C)CC(=O)N[C@@H](CCc1ccccc1)C(=O)N[C@@H](CCC(=O)C=[N+]=[N-])C(=O)OC(C)(C)C
concentration [1]: 4.52 µM

Tmax [2]: 60 min
AUCt [3]: 3.8 nmol·h/g
AUC [4]: 14.4 µM·h
t1/2 [5]: 83.4 min
Ratio AUC [6]: 3.92
AUC [7]: 3.67 µM·h
AUCt [8]: 3.13 nmol·h/g
Drug metabolism [9]: 46.7 µM
Ratio AUC [10]: 3.63
Tmax [11]: 30 min
Cmax [12]: 1.86 µM
Cmax [13]: 1.54 µM
Stability [14]: Unstable
Stability [15]: Stable
Tmax [16]: 30 min
Ratio AUC [17]: 3.6
Cmax [18]: 5.49 µM
t1/2 [19]: 59.4 min
concentration at 6 h [20]: < 0.01 µM
Stability [21]: Stable
AUC [22]: 3.97 µM·h
t1/2 [23]: 87 min
Ratio [24]: 140
Ratio AUC [25]: 4.4
concentration [1]: 5.49 µM
AUCt [26]: 13.7 nmol·h/g
SMILES: CN(C)CC(=O)N[C@@H](Cc1ccccc1)C(=O)N[C@@H](CCC(=O)C=[N+]=[N-])C(=O)OC(C)(C)C
Activity (P493B): Dose-Dependent Effect

Drug metabolism [9]: 9.1 µM
Stability [14]: Unstable
Stability [15]: Stable
Stability [21]: Stable
Ratio [24]: 180
concentration [1]: 1.21 µM
SMILES: CC(=O)N[C@@H](Cc1c[nH]c2ccccc12)C(=O)N[C@@H](CCC(=O)C=[N+]=[N-])C(=O)OC(C)C [SIRPIGLENASTAT]
Activity (P493B): Dose-Dependent Effect

concentration [1]: 4.16 µM
SMILES: CN(C)CC(=O)N[C@@H](Cc1ccc(C(F)(F)F)cc1)C(=O)N[C@@H](CCC(=O)C=[N+]=[N-])C(=O)OC(C)(C)C
